One may read the IC50 as the concentration at which inhibition is half-maximal. High values mean lower potency, low ones higher potency. Broadly, the EC50 is the concentration giving half of the maximal effect.

The structures appear in SMILES notation.

Experiment [1] concerns the target Histone deacetylase 2 (Homo sapiens, UniProt Q92769). The experiment can be described thus: Inhibition of HDAC2 (unknown origin).
For experiment [2], the target named is Histone deacetylase 1 (Homo sapiens, UniProt Q13547). As to the kind of experiment: Inhibition of HDAC1 (unknown origin).
The target in experiment [3] is T1, Class 1 histone deacetylase (Homo sapiens, UniProt Q13547+O15379+Q92769+Q9BY41). As to the kind of experiment: Inhibition of Class 1 HDAC in VSV-G-pseudotyped HIV infected human 2C4 cell Jurkat model assessed as reactivation of HIV latency in presence of 5% NHS by fluorescent reporter gene assay. The method, boiled down:
(§1)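 Latently infected Jurkat 2C4 cells (HIV latency model) were tested for reactivation of silenced provirus in parallel at two normal human serum levels: 0.1% and 5%. The paired runs gauge the potency shift from plasma protein binding.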
Background: In a reporter assay the amount or activity of a reporter protein is the signal.

Experiment [4] concerns the target T1, Class 1 histone deacetylase. The experiment can be described thus: Inhibition of Class 1 HDAC in VSV-G-pseudotyped HIV infected human 2C4 cell Jurkat model assessed as reactivation of HIV latency in presence of 0.1% NHS by fluorescent reporter gene assay. The method, boiled down: as §1
For experiment [5], the target named is T2, Histone deacetylase 8 (Homo sapiens, UniProt Q9BY41).
T2 sequence (Q9BY41 whole entry): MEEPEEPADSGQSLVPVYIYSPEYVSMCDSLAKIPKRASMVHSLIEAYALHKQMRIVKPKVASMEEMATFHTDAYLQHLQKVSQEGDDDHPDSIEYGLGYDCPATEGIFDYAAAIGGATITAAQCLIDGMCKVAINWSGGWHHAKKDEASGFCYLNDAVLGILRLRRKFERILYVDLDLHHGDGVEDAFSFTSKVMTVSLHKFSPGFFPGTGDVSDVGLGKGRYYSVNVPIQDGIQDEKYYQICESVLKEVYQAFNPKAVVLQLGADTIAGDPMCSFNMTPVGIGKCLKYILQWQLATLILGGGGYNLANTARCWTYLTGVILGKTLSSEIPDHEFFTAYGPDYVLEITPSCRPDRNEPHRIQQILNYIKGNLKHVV
As to the kind of experiment: Inhibition of HDAC8 (unknown origin).

Experiment [6] addresses T3, Protein deacetylase HDAC6 (Homo sapiens, UniProt Q9UBN7).
T3 sequence (Q9UBN7 whole entry): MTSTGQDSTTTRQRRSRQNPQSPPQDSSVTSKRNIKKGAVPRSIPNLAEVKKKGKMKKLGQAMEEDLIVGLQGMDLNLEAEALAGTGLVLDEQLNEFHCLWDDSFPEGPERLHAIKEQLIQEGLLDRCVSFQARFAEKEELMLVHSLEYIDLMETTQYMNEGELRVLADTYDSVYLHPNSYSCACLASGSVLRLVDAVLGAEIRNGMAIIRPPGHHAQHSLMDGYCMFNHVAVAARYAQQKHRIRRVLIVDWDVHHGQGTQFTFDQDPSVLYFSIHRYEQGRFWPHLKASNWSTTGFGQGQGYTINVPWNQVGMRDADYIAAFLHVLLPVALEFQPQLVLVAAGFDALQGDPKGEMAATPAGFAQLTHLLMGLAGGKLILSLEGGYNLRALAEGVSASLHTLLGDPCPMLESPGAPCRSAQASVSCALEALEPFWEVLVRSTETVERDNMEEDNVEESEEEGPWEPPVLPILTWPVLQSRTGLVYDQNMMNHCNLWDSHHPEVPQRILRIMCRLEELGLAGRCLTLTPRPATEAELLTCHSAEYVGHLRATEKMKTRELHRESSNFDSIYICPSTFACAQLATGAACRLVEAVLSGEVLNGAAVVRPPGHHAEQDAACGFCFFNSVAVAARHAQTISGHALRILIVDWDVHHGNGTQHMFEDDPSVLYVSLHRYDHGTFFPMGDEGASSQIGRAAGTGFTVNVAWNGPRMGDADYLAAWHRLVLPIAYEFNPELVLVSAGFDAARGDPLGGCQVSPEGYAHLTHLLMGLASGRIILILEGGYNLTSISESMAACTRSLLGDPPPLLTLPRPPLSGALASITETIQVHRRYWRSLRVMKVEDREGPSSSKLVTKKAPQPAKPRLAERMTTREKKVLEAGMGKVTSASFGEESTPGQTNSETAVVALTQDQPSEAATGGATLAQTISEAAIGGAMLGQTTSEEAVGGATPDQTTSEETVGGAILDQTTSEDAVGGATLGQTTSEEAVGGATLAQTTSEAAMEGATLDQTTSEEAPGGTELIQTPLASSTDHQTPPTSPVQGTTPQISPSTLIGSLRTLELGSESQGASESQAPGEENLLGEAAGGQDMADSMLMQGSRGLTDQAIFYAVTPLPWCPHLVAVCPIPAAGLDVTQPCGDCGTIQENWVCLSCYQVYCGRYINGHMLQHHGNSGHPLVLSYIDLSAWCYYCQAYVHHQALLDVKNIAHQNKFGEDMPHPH
As to the kind of experiment: Inhibition of HDAC6 (unknown origin).

The target of experiment [7] is Histone deacetylase 3 (Homo sapiens, UniProt O15379). The experiment can be described thus: Inhibition of HDAC3 (unknown origin).
Sequence of Histone deacetylase 3 (O15379 whole entry): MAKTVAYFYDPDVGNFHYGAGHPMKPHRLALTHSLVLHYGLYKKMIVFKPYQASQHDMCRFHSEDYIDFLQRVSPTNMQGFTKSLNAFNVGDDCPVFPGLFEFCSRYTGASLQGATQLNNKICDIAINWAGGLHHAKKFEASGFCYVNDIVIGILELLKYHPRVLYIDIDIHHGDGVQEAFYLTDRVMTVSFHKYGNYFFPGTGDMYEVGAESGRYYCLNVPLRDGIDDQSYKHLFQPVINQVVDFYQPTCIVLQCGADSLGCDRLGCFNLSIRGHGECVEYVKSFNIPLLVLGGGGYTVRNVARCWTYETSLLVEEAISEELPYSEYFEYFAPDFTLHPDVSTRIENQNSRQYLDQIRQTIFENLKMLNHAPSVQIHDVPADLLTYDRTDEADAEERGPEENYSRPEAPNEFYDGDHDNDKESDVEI

Sequence of Histone deacetylase 2 (Q92769 whole entry): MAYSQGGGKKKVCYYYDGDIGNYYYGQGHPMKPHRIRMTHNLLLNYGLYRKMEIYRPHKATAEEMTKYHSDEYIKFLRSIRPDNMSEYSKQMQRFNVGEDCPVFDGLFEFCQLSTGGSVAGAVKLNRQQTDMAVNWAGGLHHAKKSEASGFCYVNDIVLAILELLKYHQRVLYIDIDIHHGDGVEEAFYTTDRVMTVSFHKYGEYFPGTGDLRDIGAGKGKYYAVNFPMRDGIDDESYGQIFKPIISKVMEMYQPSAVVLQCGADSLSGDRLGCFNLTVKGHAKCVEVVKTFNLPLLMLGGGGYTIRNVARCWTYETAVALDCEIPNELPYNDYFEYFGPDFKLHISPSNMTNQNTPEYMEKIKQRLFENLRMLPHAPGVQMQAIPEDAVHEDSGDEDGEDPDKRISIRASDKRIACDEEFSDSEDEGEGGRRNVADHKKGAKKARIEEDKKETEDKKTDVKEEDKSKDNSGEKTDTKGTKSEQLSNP
Sequence of Histone deacetylase 1 (Q13547 whole entry): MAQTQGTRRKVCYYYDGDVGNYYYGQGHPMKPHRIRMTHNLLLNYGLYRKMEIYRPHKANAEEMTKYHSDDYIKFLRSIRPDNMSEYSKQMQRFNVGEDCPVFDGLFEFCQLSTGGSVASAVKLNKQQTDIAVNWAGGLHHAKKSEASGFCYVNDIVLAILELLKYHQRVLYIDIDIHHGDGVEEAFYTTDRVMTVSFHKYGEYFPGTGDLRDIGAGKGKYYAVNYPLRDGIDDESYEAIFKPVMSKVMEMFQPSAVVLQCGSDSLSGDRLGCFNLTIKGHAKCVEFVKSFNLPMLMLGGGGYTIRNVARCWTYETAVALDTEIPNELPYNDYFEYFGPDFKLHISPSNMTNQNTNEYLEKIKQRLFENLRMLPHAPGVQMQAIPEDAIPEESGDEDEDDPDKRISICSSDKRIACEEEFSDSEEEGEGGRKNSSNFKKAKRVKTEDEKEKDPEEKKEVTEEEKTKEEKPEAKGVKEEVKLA

As to `CCC(=O)CCCCC[C@H](NC(=O)c1ccon1)c1[nH]c(-c2ccc(F)cc2)nc1C#N`, the IC50 in experiment [1] was 164 nM; in experiment [2], 35.6 nM; in experiment [5] it was 16200 nM; in experiment [6] it was over 45000 nM; in experiment [7], 12.1 nM. For the same compound, the EC50 came out at 2726 nM in experiment [3] and 558 nM in experiment [4].

Consider `CCC(=O)CCCCC[C@H](NC(=O)C12CCN(CC1)CC2)c1[nH]c(-c2ccc(F)cc2)nc1C#N`, for which the IC50 in experiment [1] was 26.9 nM; in experiment [2] it was 6.2 nM; in experiment [5] it was 6930 nM; in experiment [6], over 45000 nM; in experiment [7], 2.4 nM. In addition, the EC50 in experiment [3] was found to be 2207 nM; in experiment [4] it was 1731 nM.

`CCC(=O)CCCCCC(NC(=O)c1cncs1)c1[nH]c(-c2ccccc2)nc1C(N)=O` (configuration not stated): the half-inhibitory concentration (IC50) in experiment [1] worked out at 26.7 nM; in experiment [2], 7.2 nM; in experiment [5] it was 4700 nM; in experiment [6] it was 16400 nM. The values for the concentration giving a half-maximal response (EC50) in experiment [3] and in experiment [4] were 537 nM and 154 nM, respectively.

Consider `CCC(=O)CCCCC[C@H](NC(=O)[C@H]1CC12CCN(C)CC2)c1[nH]c(-c2ccccc2F)nc1C#N`, for which the IC50 in experiment [1] was determined as 96 nM; in experiment [2], 17 nM; in experiment [5] it was 39600 nM; in experiment [6] it was 22500 nM; in experiment [7], 10.7 nM. Also, the EC50 in experiment [3] amounted to 1162 nM; in experiment [4], 566 nM.

On to `CCC(=O)CCCCC[C@H](NC(=O)[C@H]1CC12CCN(C)CC2)c1[nH]c(-c2ccc(-c3cccnc3)cc2)nc1C#N`, for which the IC50 was 1.7 nM in experiment [1]; 0.2 nM in experiment [2]; 12600 nM in experiment [5]; 9470 nM in experiment [6]; 0.3 nM in experiment [7]. Also, the EC50 in experiment [3] was determined as 55 nM; in experiment [4], 77 nM.

For the compound `CCC(=O)CCCCC[C@H](NC(=O)[C@H]1CC12CCN(C)CC2)c1[nH]c(-c2ccc(F)cc2)nc1C(N)=O`, the IC50 in experiment [1] amounted to 6.3 nM; in experiment [2] it was 0.6 nM; in experiment [5], 6800 nM; in experiment [6], 17600 nM; in experiment [7] it was 0.9 nM. The 50% effective concentration (EC50) is recorded as 276 nM in experiment [3] and 166 nM in experiment [4].

`CCC(=O)CCCCC[C@H](NC(=O)[C@H]1CC12CCN(C)CC2)c1[nH]c(-c2cccnc2OC)nc1C#N`: the IC50 in experiment [1] stood at 229 nM; in experiment [2], 58.9 nM; in experiment [5], 38100 nM; in experiment [6], 17100 nM; in experiment [7], 34.8 nM. For the same compound, the EC50 worked out at 1669 nM in experiment [3] and 2112 nM in experiment [4].

Consider `CCC(=O)CCCCC[C@H](NC(=O)C1CN(C)C1)c1[nH]c(-c2ccc(F)cc2)nc1C#N`, for which the IC50 in experiment [1] came out at 117 nM; in experiment [2], 25.9 nM; in experiment [5], 19700 nM; in experiment [6] it was 36900 nM; in experiment [7] it was 13.8 nM. Also, the EC50 in experiment [3] was determined as 2071 nM; in experiment [4] it was 1564 nM.

Consider `CCC(=O)CCCCC[C@H](NC(=O)CN(C)C)c1[nH]c(-c2ccc(F)cc2)nc1C#N`, for which the IC50 in experiment [1] stood at 219 nM; in experiment [2] it was 47.9 nM; in experiment [5], 29500 nM; in experiment [6], 43300 nM; in experiment [7], 26.8 nM. The EC50 in experiment [3] is reported as 3532 nM; in experiment [4], 1605 nM.

For `CCC(=O)CCCCC[C@H](NC(=O)[C@H]1CC12CCN(CC)CC2)c1[nH]c(-c2ccc(F)cc2)nc1C#N`, the IC50 was 11.7 nM in experiment [1]; 2.8 nM in experiment [2]; 9370 nM in experiment [5]; 23600 nM in experiment [6]; 1.8 nM in experiment [7]. Further, the figures for the EC50 in experiment [3] and in experiment [4] were 259 nM and 161 nM, respectively.

Regarding `CCC(=O)CCCCC[C@H](NC(=O)[C@H]1CC12CCN(C)CC2)c1[nH]c(-c2ccc3nc(C)ccc3c2)nc1C#N`, the IC50 worked out at 1.5 nM in experiment [1]; 0.3 nM in experiment [2]; 9830 nM in experiment [5]; 6300 nM in experiment [6]; 0.2 nM in experiment [7]. The EC50 is given as 97 nM in experiment [3] and 105 nM in experiment [4].

As for `CCC(=O)CCCCC[C@H](NC(=O)c1cncs1)c1[nH]c(-c2ccc(F)cc2)nc1C#N`, the IC50 was 51.3 nM in experiment [1]; 10.6 nM in experiment [2]; 12300 nM in experiment [5]; over 45000 nM in experiment [6]; 3.1 nM in experiment [7]. Further, the EC50 in experiment [3] is recorded as 1111 nM; in experiment [4], 254 nM.

In the case of `CCC(=O)CCCCC[C@H](NC(=O)[C@H]1CC12CCN(C)CC2)c1[nH]c(-c2ccc3nn(C)cc3c2)nc1C#N`, the IC50 in experiment [1] was determined as 2.1 nM; in experiment [2] it was 0.4 nM; in experiment [5] it was 12400 nM; in experiment [6], 9040 nM; in experiment [7] it was 0.3 nM. Moreover, the half-maximal effective concentration (EC50) in experiment [3] stood at 322 nM; in experiment [4], 247 nM.

Take `CCC(=O)CCCCC[C@H](NC(=O)[C@H]1CC12CCN(C)CC2)c1[nH]c(-c2cc3ccccc3nc2OC)nc1C#N`: the IC50 in experiment [1] was 177 nM; in experiment [2] it was 97.9 nM; in experiment [5], over 45000 nM; in experiment [6], 8970 nM; in experiment [7], 101 nM. Moreover, the concentration giving a half-maximal response (EC50) in experiment [3] is 1351 nM; in experiment [4] it was 548 nM.

In the case of `CCC(=O)CCCCC[C@H](NC(=O)C1CN(C)C1)c1[nH]c(-c2ccc(F)cc2)nc1C(N)=O`, the IC50 in experiment [1] stood at 34.4 nM; in experiment [2], 3.5 nM; in experiment [5], 5380 nM; in experiment [6], 15900 nM; in experiment [7], 3.6 nM. Moreover, the results for the concentration for a half-maximal effect (EC50) in experiment [3] and in experiment [4] were 643 nM and 775 nM, respectively.

`CCC(=O)CCCCC[C@H](NC(=O)[C@H]1CC12CCN(CC)CC2)c1[nH]c(-c2ccc(F)cc2)nc1C(N)=O`: the IC50 in experiment [1] is 5 nM; in experiment [2], 0.4 nM; in experiment [5], 6360 nM; in experiment [6], 17500 nM; in experiment [7] it was 0.7 nM. The EC50 in experiment [3] came to 165 nM; in experiment [4] it was 193 nM.

Take `CCC(=O)CCCCC[C@H](NC(=O)C1CCOCC1)c1[nH]c(-c2ccc(F)cc2)nc1C(N)=O`: the IC50 came out at 73.8 nM in experiment [1]; 12.3 nM in experiment [2]; 7570 nM in experiment [5]; 27900 nM in experiment [6]; 3.4 nM in experiment [7]. Further, the EC50 is given as 1504 nM in experiment [3] and 1834 nM in experiment [4].

Consider `CCC(=O)CCCCC[C@H](NC(=O)[C@H]1CC12CCN(C)CC2)c1[nH]c(-c2ccc(F)cc2F)nc1C#N`, for which the IC50 was 155 nM in experiment [1]; 35.2 nM in experiment [2]; 20700 nM in experiment [5]; 14800 nM in experiment [6]; 18.9 nM in experiment [7]. Further, the EC50 in experiment [3] was found to be 1260 nM; in experiment [4] it was 1233 nM.

`CCC(=O)CCCCC[C@H](NC(=O)[C@H]1CC12CCN(C)CC2)c1[nH]c(-c2ccc(C(F)(F)F)cc2)nc1C#N`: the IC50 in experiment [1] amounted to 15.6 nM; in experiment [2], 3.7 nM; in experiment [5], 19200 nM; in experiment [6], 8250 nM; in experiment [7], 1.9 nM. Also, the figures for the EC50 in experiment [3] and in experiment [4] were 175 nM and 107 nM, respectively.
